Test results from ChEMBL document CHEMBL3580601, “Discovery of a Potent Parenterally Administered Factor XIa Inhibitor with Hydroxyquinolin-2(1H)-one as the P2' Moiety” (ACS Med Chem Lett, 2015).
pEC50, pKi: −log10 of the molar value. Converted amounts (≈) assume the structure as drawn. The source made the active and inactive calls. The rule behind the calls is not given here.

What was measured:
[1] = Half life in rat at 1 mg/kg, iv; format: ADME, organism-based; conditions: in vivo
[2] = Half life in human liver microsomes; format: ADME
Plasma [3] = test: Anticoagulant activity in healthy human plasma assessed as concentration required to cause two fold prolongation of activated partial thromboplastin time; format: functional
Coagulation factor XI [4] = target: T1, Coagulation factor XI (Homo sapiens, UniProt P03951); test: Inhibition of human coagulation factor 11a using p-nitroaniline as substrate assessed as substrate hydrolysis by spectrophotometry
How it was run: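 Human enzyme Ki, averaged over multiple determinations (n = 2).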

[5] = Solubility in 50 mM pH 6.5 phosphate buffer using amorphous form of compound; format: physicochemical
[6] = Half life in rabbit at 1 mg/kg, iv; format: ADME, organism-based, Oryctolagus cuniculus; conditions: in vivo
How it was run: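 Rabbits given a single IV dose of 1 mg/kg of the HCl salt in 10% DMAc/90% D5W (5% dextrose in water), with half-life taken from the plasma PK profile.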

[7] = Half life in cynomolgus monkey at 1 mg/kg, iv; format: ADME, organism-based, Macaca fascicularis; conditions: in vivo
[8] = Half life in dog at 1 mg/kg, iv; format: ADME, organism-based, Canis lupus familiaris; conditions: in vivo
How it was run: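 Dogs dosed IV at 1 mg/kg with the HCl salt in 10% DMAc/10% ethanol/10% propylene glycol/70% water, with half-life from the pharmacokinetic profile.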

[9] = target: Tissue-type plasminogen activator (Homo sapiens, UniProt P00750); test: Inhibition of tPA (unknown origin)
How it was run: (§1)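 Ki against each human enzyme, averaged from duplicate IC50 determinations.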

Plasma [10] = test: Anticoagulant activity in dog plasma assessed as concentration required to cause 1.5 fold prolongation of activated partial thromboplastin time
Oryctolagus cuniculus [11] = test: Antithrombotic activity in iv dosed rabbit model of electrically induced carotid arterial thrombosis assessed as reduction in thrombus formation; format: functional, organism-based
[12] = Inhibition of rabbit coagulation factor 11a using p-nitroaniline as substrate assessed as substrate hydrolysis at 37 degC by spectrophotometry; design: species or system Oryctolagus cuniculus
[13] = Unbound fraction in human plasma; format: ADME, cell-free
Coagulation factor XII = target: T2, Coagulation factor XII (Homo sapiens, UniProt P00748); test: Inhibition of coagulation factor 12a (unknown origin); how it was run: as §1
T2 sequence (P00748 whole entry): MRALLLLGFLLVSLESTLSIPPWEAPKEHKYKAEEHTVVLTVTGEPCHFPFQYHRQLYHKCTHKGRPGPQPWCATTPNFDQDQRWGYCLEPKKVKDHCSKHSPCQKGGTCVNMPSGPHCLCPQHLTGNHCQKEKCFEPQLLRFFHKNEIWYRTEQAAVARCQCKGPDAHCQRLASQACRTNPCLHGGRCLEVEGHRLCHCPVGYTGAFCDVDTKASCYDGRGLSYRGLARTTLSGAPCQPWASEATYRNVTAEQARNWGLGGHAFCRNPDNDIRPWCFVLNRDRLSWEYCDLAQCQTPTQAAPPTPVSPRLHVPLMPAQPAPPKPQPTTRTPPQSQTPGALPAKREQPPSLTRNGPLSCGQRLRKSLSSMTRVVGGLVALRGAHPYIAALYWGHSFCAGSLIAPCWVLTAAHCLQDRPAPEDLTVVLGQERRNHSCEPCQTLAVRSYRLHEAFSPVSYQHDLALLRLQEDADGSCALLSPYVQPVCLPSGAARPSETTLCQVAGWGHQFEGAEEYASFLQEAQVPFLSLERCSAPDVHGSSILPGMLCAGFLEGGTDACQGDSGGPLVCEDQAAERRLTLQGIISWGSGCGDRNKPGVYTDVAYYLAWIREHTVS

[14] = Unbound fraction in rabbit plasma; format: ADME, cell-free, Oryctolagus cuniculus
Coagulation factor IX = Coagulation factor IX (Homo sapiens, UniProt P00740); test: Inhibition of coagulation factor 9a (unknown origin); how it was run: as §1
Coagulation factor X = Coagulation factor X (Homo sapiens, UniProt P00742); test: Inhibition of coagulation factor 10a (unknown origin); how it was run: as §1
Trypsin = Trypsin (Homo sapiens, UniProt P07477+P07478+P35030); test: Inhibition of trypsin (unknown origin); format: protein assay; how it was run: as §1
Plasma kallikrein = Plasma kallikrein (Homo sapiens, UniProt P03952); test: Inhibition of plasma kallikrein (unknown origin); how it was run: as §1
[15] = Unbound fraction in rat plasma; format: ADME, cell-free
[16] = Unbound fraction in dog plasma; format: ADME, cell-free, Canis lupus familiaris
Oryctolagus cuniculus [17] = species: Oryctolagus cuniculus; test: Toxicity in rabbit cuticle bleeding time model assessed as prologation of bleeding time at 100 uM; format: organism-based; conditions: in vivo
Plasma [18] = test: Anticoagulant activity in cynomolgus monkey plasma assessed as concentration required to cause 1.5 fold prolongation of activated partial thromboplastin time
Prothrombin = Prothrombin (Homo sapiens, UniProt P00734); test: Inhibition of thrombin (unknown origin); how it was run: as §1
Coagulation factor XI [19] = target: T1, Coagulation factor XI; test: Inhibition of human coagulation factor 11a using p-nitroaniline as substrate assessed as substrate hydrolysis at 37 degC by spectrophotometry
Coagulation factor VII = target: T3, Coagulation factor VII (Homo sapiens, UniProt P08709); test: Inhibition of coagulation factor 7a (unknown origin); how it was run: as §1
T3 sequence (P08709 whole entry): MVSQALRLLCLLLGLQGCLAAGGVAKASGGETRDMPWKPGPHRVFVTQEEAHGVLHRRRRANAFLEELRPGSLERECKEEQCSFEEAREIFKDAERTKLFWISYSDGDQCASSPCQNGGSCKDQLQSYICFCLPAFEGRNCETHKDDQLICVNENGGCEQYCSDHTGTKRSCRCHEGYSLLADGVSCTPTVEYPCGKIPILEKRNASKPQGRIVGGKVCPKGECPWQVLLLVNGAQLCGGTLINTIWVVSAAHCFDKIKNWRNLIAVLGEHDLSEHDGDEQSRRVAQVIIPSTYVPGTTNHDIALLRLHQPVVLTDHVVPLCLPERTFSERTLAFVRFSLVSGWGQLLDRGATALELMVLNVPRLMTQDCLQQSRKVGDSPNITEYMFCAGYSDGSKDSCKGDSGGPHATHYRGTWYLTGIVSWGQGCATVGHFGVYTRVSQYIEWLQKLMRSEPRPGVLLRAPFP

[20] = target: Vitamin K-dependent protein C (Homo sapiens, UniProt P04070); test: Inhibition of APC (unknown origin); how it was run: as §1
Plasma [21] = test: Anticoagulant activity in rabbit plasma assessed as concentration required to cause 1.5 fold prolongation of activated partial thromboplastin time
[22] = target: Urokinase-type plasminogen activator (Homo sapiens, UniProt P00749); test: Inhibition of urokinase (unknown origin); how it was run: as §1
Plasma [23] = test: Anticoagulant activity in rabbit plasma assessed as prolongation of activated partial thromboplastin time at 100 uM; format: functional, Oryctolagus cuniculus
Kallikrein-1 = Kallikrein-1 (Homo sapiens, UniProt P06870); test: Inhibition of tissue kallikrein (unknown origin); how it was run: as §1
Plasma [24] = test: Anticoagulant activity in rat plasma assessed as concentration required to cause 1.5 fold prolongation of activated partial thromboplastin time
[25] = Inhibition of chymotrypsin (unknown origin); design: species or system Homo sapiens; how it was run: as §1
[26] = Unbound fraction in cynomolgus monkey plasma; format: ADME, cell-free, Macaca fascicularis
Plasma [27] = test: Anticoagulant activity in rabbit plasma assessed as prolongation of thrombin time at 100 uM; format: functional, cell-free; conditions: Oryctolagus cuniculus
Oryctolagus cuniculus [28] = test: Antithrombotic activity in iv dosed rabbit model of electrically induced carotid arterial thrombosis assessed as increase in integrated blood flow of the injured artery; format: functional, organism-based
Plasma [29] = test: Anticoagulant activity in rabbit plasma assessed as prolongation of prothrombin time at 100 uM; format: functional, cell-free; conditions: Oryctolagus cuniculus

T1 sequence (P03951 19-387 limits assumed): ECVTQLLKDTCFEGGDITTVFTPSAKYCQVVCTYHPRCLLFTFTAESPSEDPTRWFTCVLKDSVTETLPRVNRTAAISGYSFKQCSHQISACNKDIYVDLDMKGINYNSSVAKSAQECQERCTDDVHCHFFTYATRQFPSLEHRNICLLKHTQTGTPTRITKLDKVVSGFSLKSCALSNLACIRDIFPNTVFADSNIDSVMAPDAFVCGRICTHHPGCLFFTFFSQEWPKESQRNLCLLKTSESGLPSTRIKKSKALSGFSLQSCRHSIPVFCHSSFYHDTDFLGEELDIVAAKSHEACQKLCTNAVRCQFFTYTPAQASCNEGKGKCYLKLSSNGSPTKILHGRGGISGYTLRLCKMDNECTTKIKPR
T1 sequence (P03951 388-625 limits assumed): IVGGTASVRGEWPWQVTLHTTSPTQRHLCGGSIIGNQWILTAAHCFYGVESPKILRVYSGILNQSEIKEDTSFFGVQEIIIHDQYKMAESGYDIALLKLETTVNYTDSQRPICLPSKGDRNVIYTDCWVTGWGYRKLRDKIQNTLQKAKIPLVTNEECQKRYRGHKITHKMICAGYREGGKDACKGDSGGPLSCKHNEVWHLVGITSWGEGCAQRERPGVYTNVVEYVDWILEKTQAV
Coagulation factor IX, sequence (P00740 47-191 limits assumed): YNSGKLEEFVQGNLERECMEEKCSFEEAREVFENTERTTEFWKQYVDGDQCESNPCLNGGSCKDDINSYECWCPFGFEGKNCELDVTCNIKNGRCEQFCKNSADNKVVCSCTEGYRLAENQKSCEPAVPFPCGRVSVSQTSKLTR
Coagulation factor IX, sequence (P00740 227-461 limits assumed): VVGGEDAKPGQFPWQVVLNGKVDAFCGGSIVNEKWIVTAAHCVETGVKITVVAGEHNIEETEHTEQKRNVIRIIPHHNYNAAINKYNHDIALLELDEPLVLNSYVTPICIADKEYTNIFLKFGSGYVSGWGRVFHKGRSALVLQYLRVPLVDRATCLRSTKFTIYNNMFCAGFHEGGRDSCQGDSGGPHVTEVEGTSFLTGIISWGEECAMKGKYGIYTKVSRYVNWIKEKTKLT
Kallikrein-1, sequence (P06870 whole entry): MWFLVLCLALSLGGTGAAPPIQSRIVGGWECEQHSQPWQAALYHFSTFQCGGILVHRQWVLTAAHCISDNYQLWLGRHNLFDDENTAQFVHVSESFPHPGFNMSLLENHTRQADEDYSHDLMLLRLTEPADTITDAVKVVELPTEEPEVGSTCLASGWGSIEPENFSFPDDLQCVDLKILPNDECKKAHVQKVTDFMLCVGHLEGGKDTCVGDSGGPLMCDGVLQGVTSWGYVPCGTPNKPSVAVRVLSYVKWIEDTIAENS
Coagulation factor X, sequence (P00742 41-179 limits assumed): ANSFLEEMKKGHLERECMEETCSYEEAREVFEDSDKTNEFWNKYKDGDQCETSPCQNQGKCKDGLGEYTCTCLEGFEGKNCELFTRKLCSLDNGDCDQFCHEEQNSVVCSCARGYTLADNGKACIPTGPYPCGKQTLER
Coagulation factor X, sequence (P00742 235-488 limits assumed): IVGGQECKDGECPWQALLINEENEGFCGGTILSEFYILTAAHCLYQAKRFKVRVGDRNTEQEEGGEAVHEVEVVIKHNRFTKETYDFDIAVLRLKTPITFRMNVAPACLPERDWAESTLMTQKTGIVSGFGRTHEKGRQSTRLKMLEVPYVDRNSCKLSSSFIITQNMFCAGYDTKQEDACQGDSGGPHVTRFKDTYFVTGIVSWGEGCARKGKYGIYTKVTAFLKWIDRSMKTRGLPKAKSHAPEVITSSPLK
Plasma kallikrein, sequence (P03952 20-390 limits assumed): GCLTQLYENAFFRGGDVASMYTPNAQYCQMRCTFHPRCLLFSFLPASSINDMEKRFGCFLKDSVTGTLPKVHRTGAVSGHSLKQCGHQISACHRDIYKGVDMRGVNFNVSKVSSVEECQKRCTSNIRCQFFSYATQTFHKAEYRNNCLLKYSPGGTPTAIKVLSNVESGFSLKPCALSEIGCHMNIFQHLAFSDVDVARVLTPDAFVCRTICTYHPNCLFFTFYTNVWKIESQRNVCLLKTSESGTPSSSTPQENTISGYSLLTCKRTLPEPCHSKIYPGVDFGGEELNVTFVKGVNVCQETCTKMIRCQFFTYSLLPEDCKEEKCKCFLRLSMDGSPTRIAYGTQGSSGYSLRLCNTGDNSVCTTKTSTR
Plasma kallikrein, sequence (P03952 391-638 limits assumed): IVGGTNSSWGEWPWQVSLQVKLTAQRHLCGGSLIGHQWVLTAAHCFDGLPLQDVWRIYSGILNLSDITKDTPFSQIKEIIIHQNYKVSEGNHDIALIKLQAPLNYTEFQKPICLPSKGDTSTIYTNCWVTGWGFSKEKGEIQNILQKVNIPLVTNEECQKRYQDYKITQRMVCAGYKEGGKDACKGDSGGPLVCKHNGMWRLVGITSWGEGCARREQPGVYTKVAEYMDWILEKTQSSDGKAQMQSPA
Tissue-type plasminogen activator, sequence (P00750 whole entry): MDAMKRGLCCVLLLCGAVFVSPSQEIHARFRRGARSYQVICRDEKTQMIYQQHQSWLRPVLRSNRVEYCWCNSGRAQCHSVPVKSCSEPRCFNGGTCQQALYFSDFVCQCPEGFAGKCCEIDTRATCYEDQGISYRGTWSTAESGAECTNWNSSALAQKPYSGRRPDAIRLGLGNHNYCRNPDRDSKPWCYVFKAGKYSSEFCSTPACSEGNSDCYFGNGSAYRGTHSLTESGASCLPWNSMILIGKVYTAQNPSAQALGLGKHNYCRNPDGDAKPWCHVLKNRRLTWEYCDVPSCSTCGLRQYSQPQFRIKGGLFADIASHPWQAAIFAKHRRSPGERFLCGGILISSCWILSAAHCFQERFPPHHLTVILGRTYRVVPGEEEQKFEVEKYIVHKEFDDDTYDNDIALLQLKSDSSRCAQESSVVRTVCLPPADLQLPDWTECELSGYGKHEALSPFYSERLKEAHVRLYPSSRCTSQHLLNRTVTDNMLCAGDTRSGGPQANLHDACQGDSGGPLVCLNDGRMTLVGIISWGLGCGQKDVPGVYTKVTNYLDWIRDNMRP
Vitamin K-dependent protein C, sequence (P04070 43-197 limits assumed): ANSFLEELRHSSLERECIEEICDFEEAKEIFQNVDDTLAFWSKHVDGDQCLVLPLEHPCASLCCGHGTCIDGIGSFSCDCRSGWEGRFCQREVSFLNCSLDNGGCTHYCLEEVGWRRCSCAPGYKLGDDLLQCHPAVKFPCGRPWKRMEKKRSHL
Vitamin K-dependent protein C, sequence (P04070 212-461 limits assumed): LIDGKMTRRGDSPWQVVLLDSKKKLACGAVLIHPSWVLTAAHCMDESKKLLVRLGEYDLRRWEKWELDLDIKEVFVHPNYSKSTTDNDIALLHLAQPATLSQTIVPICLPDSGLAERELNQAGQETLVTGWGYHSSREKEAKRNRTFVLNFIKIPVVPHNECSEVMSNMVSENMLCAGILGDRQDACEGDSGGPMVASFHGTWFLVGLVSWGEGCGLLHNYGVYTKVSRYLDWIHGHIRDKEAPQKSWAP

Structure (SMILES): CN1CCN(C(=O)C[C@H](NC(=O)/C=C/c2cc(Cl)ccc2-n2cnnn2)c2nc(-c3ccc4[nH]c(=O)cc(O)c4c3)c(Cl)[nH]2)CC1.O=C(O)C(F)(F)F
- half-life [1]: 66 min

Structure (SMILES): O=C(/C=C/c1cc(Cl)ccc1-n1cnnn1)N[C@@H](Cc1ccccc1)c1nc(-c2ccc3c(c2)CCC(=O)N3)c(Cl)[nH]1
- half-life [2]: 48 min
- 2aPTT (Plasma [3]): 60 µM
- pKi (Coagulation factor XI [4]): 7.72

Structure (SMILES): COC(=O)Nc1ccc(-c2nc([C@H](Cc3ccccc3)NC(=O)/C=C/c3cc(Cl)ccc3-n3cnnn3)[nH]c2Cl)cc1
- solubility [5]: < 1 µg/mL
- half-life [2]: 46 min
- 2aPTT (Plasma [3]): 19 µM
- pKi (Coagulation factor XI [4]): 8.43

Structure (SMILES): CN1CCN(C(=O)C[C@H](NC(=O)/C=C/c2cc(Cl)ccc2-n2cnnn2)c2nc(-c3ccc4[nH]c(=O)cc(O)c4c3)c(Cl)[nH]2)CC1.Cl
- half-life [6]: 66 min
- half-life [7]: 114 min
- half-life [8]: 66 min

Structure (SMILES): COC(=O)Nc1ccc(-c2nc([C@H](CC(=O)N3CCS(=O)(=O)CC3)NC(=O)/C=C/c3cc(Cl)ccc3-n3cnnn3)[nH]c2Cl)cc1
- solubility [5]: 1 µg/mL (≈ 1.45 µM)
- half-life [2]: 154 min
- 2aPTT (Plasma [3]): 3.6 µM
- pKi (Coagulation factor XI [4]): 9.52

Structure (SMILES): Cc1ccc(-n2cnnn2)c(CCC(=O)N[C@@H](Cc2ccccc2)c2nc(-c3ccc4[nH]c(=O)ccc4c3)c(Cl)[nH]2)c1
- half-life [2]: 2.2 min
- 2aPTT (Plasma [3]): 69 µM
- pKi (Coagulation factor XI [4]): 7.92

Structure (SMILES): O=C(CCc1cc(Cl)ccc1-n1cnnn1)N[C@@H](Cc1ccccc1)c1nc(-c2ccc3[nH]c(=O)cc(O)c3c2)c(Cl)[nH]1
- half-life [2]: 6.6 min
- 2aPTT (Plasma [3]): 7.2 µM
- pKi (Coagulation factor XI [4]): 9.49

Structure (SMILES): CN1CCN(C(=O)C[C@H](NC(=O)/C=C/c2cc(Cl)ccc2-n2cnnn2)c2nc(-c3ccc4[nH]c(=O)cc(O)c4c3)c(Cl)[nH]2)CC1 [listing 1 of 2 here]
- pKi [9]: 4.54
- EC1.5 (Plasma [10]): 0.3 µM
- pEC50 (Oryctolagus cuniculus [11]): 6.28
- pKi [12]: 9.24
- fraction unbound [13]: 0.08
- solubility [5]: 17 µg/mL (≈ 25.6 µM)
- pKi (Coagulation factor XII): < 4.70
- fraction unbound [14]: 0.07
- pKi (Coagulation factor IX): < 4.22
- pKi (Coagulation factor X): < 5.05
- Ki (Trypsin): 6200 nM
- pKi (Plasma kallikrein): 8.15
- fraction unbound [15]: 0.026
- fraction unbound [16]: 0.18
- Activity (Oryctolagus cuniculus [17]): Non-toxic
- EC1.5 (Plasma [18]): 0.3 µM
- pKi (Prothrombin): 5.13
- half-life [2]: > 200 min
- pKi (Coagulation factor XI [19]): 10.00
- pKi (Coagulation factor VII): < 4.88
- pKi [20]: < 4.27
- 2aPTT (Plasma [3]): 1 µM
- EC1.5 (Plasma [21]): 1 µM
- pKi [22]: < 5.80
- fold change (FC) (Plasma [23]): 3.2
- pKi (Kallikrein-1): < 4.52
- EC1.5 (Plasma [24]): >20 µM
- pKi (Coagulation factor XI [4]): 10.40
- pKi [25]: 6.40
- fraction unbound [26]: 0.08

Structure (SMILES): O=C(/C=C/c1cc(Cl)ccc1-n1cnnn1)N[C@@H](Cc1ccccc1)c1nc(-c2ccc3[nH]c(=O)cc(O)c3c2)c(Cl)[nH]1
- half-life [2]: 56 min
- 2aPTT (Plasma [3]): 11 µM
- pKi (Coagulation factor XI [4]): 9.74

Structure (SMILES): CN1CCN(C(=O)C[C@H](NC(=O)/C=C/c2cc(Cl)ccc2-n2cnnn2)c2nc(-c3ccc4[nH]c(=O)cc(O)c4c3)c(Cl)[nH]2)CC1 [listing 2 of 2 here]
- Activity (Oryctolagus cuniculus [11]): Dose-dependent effect
- Activity (Plasma [27]): inactive
- Activity (Oryctolagus cuniculus [28]): Dose-dependent effect
- Activity (Plasma [29]): inactive

Structure (SMILES): COC(=O)Nc1ccc(-c2nc([C@H](CC(=O)N3CCN(C(C)=O)CC3)NC(=O)/C=C/c3cc(Cl)ccc3-n3cnnn3)[nH]c2Cl)cc1
- solubility [5]: 3 µg/mL (≈ 4.4 µM)
- half-life [2]: 45 min
- 2aPTT (Plasma [3]): 4.6 µM
- pKi (Coagulation factor XI [4]): 9.22

Structure (SMILES): COC(=O)Nc1ccc(-c2nc([C@H](CC(=O)N3CCN(C)CC3)NC(=O)/C=C/c3cc(Cl)ccc3-n3cnnn3)[nH]c2Cl)cc1
- solubility [5]: 44 µg/mL (≈ 67.3 µM)
- half-life [2]: 25 min
- 2aPTT (Plasma [3]): 3.7 µM
- pKi (Coagulation factor XI [4]): 9.40

Structure (SMILES): COC(=O)Nc1ccc(-c2nc([C@H](CC(=O)N3CCOCC3)NC(=O)/C=C/c3cc(Cl)ccc3-n3cnnn3)[nH]c2Cl)cc1
- solubility [5]: 1 µg/mL (≈ 1.56 µM)
- half-life [2]: 6.2 min
- 2aPTT (Plasma [3]): 7.4 µM
- pKi (Coagulation factor XI [4]): 9.15

Structure (SMILES): Cc1ccc(-n2cnnn2)c(CCC(=O)N[C@@H](Cc2ccccc2)c2nc(-c3ccc4[nH]c(=O)cc(O)c4c3)c(Cl)[nH]2)c1
- half-life [2]: 10 min
- 2aPTT (Plasma [3]): 9.1 µM
- pKi (Coagulation factor XI [4]): 9.30
